Experimental data published in ChEMBL document CHEMBL1165950, “Design and synthesis of new potent anticancer pyrazoles with high FLT3 kinase inhibitory selectivity” (Bioorg Med Chem, 2010).

What was measured:
Type in all cases: functional
SNB-75 = test: Cytotoxicity against human SNB75 cells assessed as cell growth at 10 uM; conditions: read-out: Activity
Outline: (§1)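 NCI-60 screen: cells grown in RPMI 1640 with 5% FBS and 2 mM L-glutamine, plated at 5000–40,000 cells/well according to doubling time, and preincubated 24 h at 37 °C, 5% CO2. The single 10 µM dose (DMSO stock) was added, then incubated 48 h. Cells were TCA-fixed and stained with 0.4% SRB, read at 515 nm, and growth % calculated against time-zero and control plates.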

OVCAR-8 = test: Cytotoxicity against human OVCAR8 cells assessed as cell growth at 1 uM after 48 hrs by sulforhodamine B assay; conditions: OVCAR-8, 48 h, read-out: Activity
HCT-15 = test: Cytotoxicity against human HCT15 cells assessed as cell growth at 0.001 uM after 48 hrs by sulforhodamine B assay; conditions: HCT-15, 48 h, read-out: Activity
NCI-H226 = test: Cytotoxicity against human NCI-H226 cells assessed as cell growth at 10 uM; conditions: read-out: Activity; outline: as §1
RXF 393 = test: Cytotoxicity against human RXF393 cells assessed as cell growth at 10 uM; conditions: read-out: Activity; outline: as §1
PC-3 [1] = test: Cytotoxicity against human PC3 cells assessed as cell growth at 0.01 uM after 48 hrs by sulforhodamine B assay; conditions: PC-3, 48 h, read-out: Activity
OVCAR-4 = test: Cytotoxicity against human OVCAR4 cells assessed as cell growth at 1 uM after 48 hrs by sulforhodamine B assay; conditions: OVCAR-4, 48 h, read-out: Activity
OVCAR-5 = test: Growth inhibition of human OVCAR5 cells after 48 hrs by sulforhodamine B assay; conditions: OVCAR-5, 48 h; for CC50: read-out: LC50 (the source's name)
Outline: (§2)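 NCI 60-cell screen, five-dose mode. Cells grown in RPMI 1640 with 5% FBS and 2 mM L-glutamine and plated at 5000-40,000 cells/well according to doubling time. After 24 h preincubation, a Tz plate was TCA-fixed. Five concentrations (10-fold or 1/2 log dilutions) were applied for 48 h at 37 °C. SRB staining read at 515 nm. IC50 taken from [(Ti-Tz)/(C-Tz)]×100 = 50.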

HOP-62 = test: Cytotoxicity against human HOP62 cells assessed as cell growth at 10 uM after 48 hrs by sulforhodamine B assay; conditions: HOP-62, 48 h, read-out: Activity
IGROV-1 = test: Cytotoxicity against human IGROV1 cells assessed as cell growth at 0.01 uM after 48 hrs by sulforhodamine B assay; conditions: IGROV-1, 48 h, read-out: Activity
BT-549 [2] = test: Cytotoxicity against human BT549 cells assessed as cell growth at 10 uM after 48 hrs by sulforhodamine B assay; conditions: BT-549, 48 h, read-out: Activity
Outline: (§3)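 NCI-60 five-dose screen. Cells were grown in RPMI 1640 with 5% FBS and 2 mM L-glutamine, plated at 5000–40,000 cells/well and preincubated for 24 h. Time-zero plates were TCA-fixed. DMSO-solubilized drug was added at five concentrations (10-fold or ½-log serial dilutions) for 48 h at 37 °C, 5% CO2. Cells were TCA-fixed, stained with 0.4% SRB and read at 515 nm. Percent growth used time-zero, control and test absorbances.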

NCI-H522 [3] = test: Cytotoxicity against human NCI-H522 cells assessed as cell growth at 10 uM; conditions: read-out: Activity; outline: as §1
SF-295 = test: Growth inhibition of human SF295 cells after 48 hrs by sulforhodamine B assay; conditions: SF-295, 48 h; for CC50: read-out: LC50 (the source's name); outline: as §2
BT-549 [4] = test: Cytotoxicity against human BT549 cells assessed as cell growth at 0.001 uM after 48 hrs by sulforhodamine B assay; conditions: BT-549, 48 h, read-out: Activity; outline: as §3
MDA-MB-468 = test: Cytotoxicity against human MDA-MB-468 cells assessed as cell growth at 0.01 uM after 48 hrs by sulforhodamine B assay; conditions: MDA-MB-468, 48 h, read-out: Activity
T47D = test: Cytotoxicity against human T47D cells assessed as cell growth at 10 uM after 48 hrs by sulforhodamine B assay; conditions: read-out: Activity
HCC 2998 = test: Cytotoxicity against human HCC2998 cells assessed as cell growth at 0.001 uM after 48 hrs by sulforhodamine B assay; conditions: HCC 2998, 48 h, read-out: Activity
[5] = Cytotoxicity against human RPMI8266 cells assessed as cell growth at 1 uM after 48 hrs by sulforhodamine B assay; conditions: read-out: Activity
SK-MEL-2 = test: Cytotoxicity against human SK-MEL-2 cells assessed as cell growth at 0.001 uM after 48 hrs by sulforhodamine B assay; conditions: SK-MEL-2, 48 h, read-out: Activity
NCI-H522 [6] = test: Cytotoxicity against human NCI-H522 cells assessed as cell growth at 10 uM after 48 hrs by sulforhodamine B assay; conditions: NCI-H522, 48 h, read-out: Activity
SW-620 [7] = test: Cytotoxicity against human SW620 cells assessed as cell growth at 0.01 uM after 48 hrs by sulforhodamine B assay; conditions: SW-620, 48 h, read-out: Activity
M14 = test: Growth inhibition of human M14 cells after 48 hrs by sulforhodamine B assay; conditions: M14, 48 h; for CC50: read-out: LC50 (the source's name); outline: as §2
KM12 = test: Growth inhibition of human KM12 cells after 48 hrs by sulforhodamine B assay; conditions: KM12, 48 h; for CC50: read-out: LC50 (the source's name); outline: as §2
PC-3 [8] = test: Cytotoxicity against human PC3 cells assessed as cell growth at 10 uM; conditions: read-out: Activity; outline: as §1
MCF7 = test: Cytotoxicity against human MCF7 cells assessed as cell growth at 0.01 uM after 48 hrs by sulforhodamine B assay; conditions: MCF7, 48 h, read-out: Activity
NCI-H23 = test: Cytotoxicity against human NCI-H23 cells assessed as cell growth at 0.001 uM after 48 hrs by sulforhodamine B assay; conditions: NCI-H23, 48 h, read-out: Activity
CCRF-CEM = test: Cytotoxicity against human CCRF-CEM cells assessed as cell growth at 0.01 uM after 48 hrs by sulforhodamine B assay; conditions: read-out: Activity; outline: as §3
HOP-92 = test: Cytotoxicity against human HOP92 cells assessed as cell growth at 10 uM after 48 hrs by sulforhodamine B assay; conditions: HOP-92, 48 h, read-out: Activity
LOX IMVI = test: Growth inhibition of human LOXIMVI cells after 48 hrs by sulforhodamine B assay; conditions: for CC50: read-out: LC50 (the source's name); outline: as §2
SW-620 [9] = test: Growth inhibition of human SW620 cells after 48 hrs by sulforhodamine B assay; conditions: SW-620, 48 h; for CC50: read-out: LC50 (the source's name); outline: as §2
A549 = test: Cytotoxicity against human A549 cells assessed as cell growth at 10 uM after 48 hrs by sulforhodamine B assay; conditions: A549, 48 h, read-out: Activity; outline: as §3
[10] = Cytotoxicity against human Hs 578T cells assessed as cell growth at 0.01 uM after 48 hrs by sulforhodamine B assay; conditions: read-out: Activity

Compound `COc1cc(C)cc(-c2c(-c3ccnc(-c4ccc(C(C)=O)cc4)c3)cnn2CC#N)c1` has a growth at 10 µM (SNB-75) of 57.9%, a growth at 1 µM (OVCAR-8) of 8% and a growth at 0.001 µM (HCT-15) of 94%. The growth at 10 µM (NCI-H226) was 83.7%, the growth at 10 µM (RXF 393) was 54.8% and the growth at 0.01 µM (PC-3 [1]) was 88%. It also gave a growth at 1 µM (OVCAR-4) of 27%, a GI50 (OVCAR-5) of over 100 µM and a TGI (OVCAR-5) of over 100 µM. It also gave a CC50 (OVCAR-5) of over 100 µM, a growth at 10 µM (HOP-62) of 11% and a growth at 0.01 µM (IGROV-1) of 94%. The growth at 10 µM (BT-549 [2]) was 24%, the growth at 10 µM (NCI-H522 [3]) was 45% and the GI50 (SF-295) was 5.84 µM. It also gave a TGI (SF-295) of over 100 µM, a CC50 (SF-295) of over 100 µM and a growth at 0.001 µM (BT-549 [4]) of 96%. For the same compound, the growth at 0.01 µM (MDA-MB-468) was 84%, the growth at 10 µM (T47D) was -12% and the growth at 0.001 µM (HCC 2998) was 95%. The growth at 1 µM [5] was -4%, the growth at 0.001 µM (SK-MEL-2) was 92% and the growth at 10 µM (NCI-H522 [6]) was -10%. It also gave a growth at 0.01 µM (SW-620 [7]) of 88%, a GI50 (M14) of 1.97 µM and a CC50 (M14) of over 100 µM. It also gave a GI50 (KM12) of 2.87 µM, a TGI (KM12) of over 100 µM and a CC50 (KM12) of over 100 µM. For the same compound, the growth at 10 µM (PC-3 [8]) was 77.3%, the growth at 0.01 µM (MCF7) was 92% and the growth at 0.001 µM (NCI-H23) was 94%. The growth at 0.01 µM (CCRF-CEM) was 93%, the growth at 10 µM (HOP-92) was -1% and the GI50 (LOX IMVI) was 3.39 µM. It also gave a TGI (LOX IMVI) of over 100 µM, a CC50 (LOX IMVI) of over 100 µM and a GI50 (SW-620 [9]) of 2.27 µM. The TGI (SW-620 [9]) was over 100 µM, the CC50 (SW-620 [9]) was over 100 µM and the growth at 10 µM (A549) was 30%. The growth at 0.01 µM [10] was 98%.
Work on `COc1cc(C)cc(-c2c(-c3ccnc(-c4ccc(N(C)C)cc4)c3)cnn2CC#N)c1` yielded a growth at 10 µM (SNB-75) of -21.1%, a growth at 1 µM (OVCAR-8) of 12% and a growth at 0.001 µM (HCT-15) of 100%. For the same compound, the growth at 10 µM (NCI-H226) was 39.8%, the growth at 10 µM (RXF 393) was 23.3% and the growth at 0.01 µM (PC-3 [1]) was 30%. It also gave a growth at 1 µM (OVCAR-4) of 31%, a GI50 (OVCAR-5) of over 100 µM and a TGI (OVCAR-5) of over 100 µM. The CC50 (OVCAR-5) was over 100 µM, the growth at 10 µM (HOP-62) was 32% and the growth at 0.01 µM (IGROV-1) was -3%. It also gave a growth at 10 µM (BT-549 [2]) of -25%, a growth at 10 µM (NCI-H522 [3]) of -23.6% and a GI50 (SF-295) of 0.0529 µM. The TGI (SF-295) was 0.315 µM, the CC50 (SF-295) was over 100 µM and the growth at 0.001 µM (BT-549 [4]) was 93%. The growth at 0.01 µM (MDA-MB-468) was -10%, the growth at 10 µM (T47D) was 6% and the growth at 0.001 µM (HCC 2998) was 96%. It also gave a growth at 1 µM [5] of -31%, a growth at 0.001 µM (SK-MEL-2) of 97% and a growth at 10 µM (NCI-H522 [6]) of -52%. It also gave a growth at 0.01 µM (SW-620 [7]) of 69%, a GI50 (M14) of 0.0541 µM and a TGI (M14) of 0.483 µM. For the same compound, the CC50 (M14) was over 100 µM, the GI50 (KM12) was 0.0475 µM and the TGI (KM12) was 0.264 µM. It also gave a CC50 (KM12) of over 100 µM, a growth at 10 µM (PC-3 [8]) of 27.6% and a growth at 0.01 µM (MCF7) of 56%. The growth at 0.001 µM (NCI-H23) was 86%, the growth at 0.01 µM (CCRF-CEM) was 73% and the growth at 10 µM (HOP-92) was -26%. The GI50 (LOX IMVI) was 0.0668 µM, the TGI (LOX IMVI) was over 100 µM and the CC50 (LOX IMVI) was over 100 µM. It also gave a GI50 (SW-620 [9]) of 0.0394 µM, a TGI (SW-620 [9]) of over 100 µM and a CC50 (SW-620 [9]) of over 100 µM. For the same compound, the growth at 10 µM (A549) was 4% and the growth at 0.01 µM [10] was 58%.
